Experimental data taken from ChEMBL document CHEMBL3758101, “Synthesis and biological evaluation of fluorinated 1,5-diarylpyrrole-3-alkoxyethyl ether derivatives as selective COX-2 inhibitors endowed with anti-inflammatory activity” (Eur J Med Chem, 2016).

How the values were obtained:
HaCaT = experiment: Cytotoxicity against human HaCaT cells at 1 to 50 uM after 24 hrs by LDH release assay; type: cell-based
Summary of the method: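 HaCaT cells were grown in high-glucose DMEM with 10% FBS to 80% confluency. They were exposed 24 h to compound at 1–50 µM (final DMSO ≤0.1%). LDH release was expressed as a percentage of Triton X-100 lysis (100%); mean of three experiments.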

Mus musculus [1] = experiment: Antinociceptive activity in CD1 albino mouse model of acetic acid-induced visceral pain assessed as number of writhes at 3 mg/kg, po pretreated for 30 mins before acetic acid challenge measured after 5 mins (reference value: 30.5 +/- 1.7); type: functional
Rattus norvegicus [2] = experiment: Antihyperalgesic activity in Sprague-Dawley rat model of carrageenan-induced inflammatory pain assessed as paw pressure threshold at 3 mg/kg, po administered 2 hrs post carrageenan challenge measured after 60 mins by paw pressure test (reference value: 35.4 +/- 3.6 g)
Rattus norvegicus [3] = experiment: Antihyperalgesic effect in Sprague-Dawley rat model of monosodium iodoacetate-induced osteoarthritis assessed as withdrawal threshold at 10 mg/kg, ip administered 14 days post MIA challenge measured after 90 mins by paw pressure test (reference value: 37.8 +/- 3.1 g); type: functional
Summary of the method: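 Male Sprague–Dawley rats (200–250 g). MIA (2 mg/25 µL) was injected into the left tibiotarsal joint on day 0 under 2% isoflurane; controls received 25 µL saline. On day 14 compound or vehicle was given at time 0. Paw pressure threshold (g) was read with an analgesimeter using a blunt conical probe on the dorsal paw at 30, 60, 90 and 120 min. Mean ± s.e.m., 6 rats.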

Rattus norvegicus [4] = experiment: Antiinflammatory activity in Sprague-Dawley rat model of carrageenan-induced […] at 10 mg/kg, po administered 2 hrs post carrageenan challenge measured after 60 mins by […] (reference value: 35.4 +/- 3.6 ml); type: functional
Rattus norvegicus [5] = experiment: Antihyperalgesic activity in Sprague-Dawley rat model of carrageenan-induced inflammatory pain assessed as paw pressure threshold at 20 mg/kg, po administered 2 hrs post carrageenan challenge measured after 120 mins by paw pressure test (reference value: 34.5 +/- 4.4 g)
Mus musculus [6] = experiment: Antinociceptive activity in CD1 albino mouse model of acetic acid-induced visceral pain assessed as number of writhes at 3 mg/kg, po pretreated for 60 mins before acetic acid challenge measured after 5 mins (reference value: 32.5 +/- 2.4); type: functional
Rattus norvegicus [7] = experiment: Antiinflammatory activity in Sprague-Dawley rat model of carrageenan-induced paw edema assessed as paw volume at 3 mg/kg, po administered 2 hrs post carrageenan challenge measured after 120 mins by plethysmometry (reference value: 34.5 +/- 4.4 ml); type: functional
Rattus norvegicus [8] = experiment: Antihyperalgesic activity in Sprague-Dawley rat model of carrageenan-induced inflammatory pain assessed as paw pressure threshold at 3 mg/kg, po administered 2 hrs post carrageenan challenge measured after 30 mins by paw pressure test (reference value: 34.1 +/- 2.3 g)
Rattus norvegicus [9] = experiment: Antihyperalgesic activity in Sprague-Dawley rat model of carrageenan-induced inflammatory pain assessed as paw pressure threshold at 20 mg/kg, po administered 2 hrs post carrageenan challenge measured after 90 mins by paw pressure test (reference value: 37.2 +/- 3.4 g)
Rattus norvegicus [10] = experiment: Antiinflammatory activity in Sprague-Dawley rat model of carrageenan-induced paw edema assessed as paw volume at 20 mg/kg, po administered 2 hrs post carrageenan challenge measured after 30 mins by plethysmometry (reference value: 34.1 +/- 2.3 ml); type: functional

Structure (SMILES): Cc1c(CCOCCCF)cc(-c2ccc(S(C)(=O)=O)cc2)n1-c1ccc(F)cc1
- Activity (HaCaT): Non-toxic
- Activity (Mus musculus [1]): 21.8
- Activity (Rattus norvegicus [2]): 49.2 g
- Activity (Rattus norvegicus [3]): 44.3 g
- Activity (Rattus norvegicus [4]): 53.5 g
- Activity (Rattus norvegicus [5]): 35.5 g
- Activity (Mus musculus [6]): 24.6
- Activity (Rattus norvegicus [7]): 36.2 g
- Activity (Rattus norvegicus [8]): 45.2 g
- Activity (Rattus norvegicus [9]): 44.9 g
- Activity (Rattus norvegicus [10]): 53.9 g
